Laboratory results taken from ChEMBL document CHEMBL1141286, “Benzochromenones from the marine crinoid Comantheria rotula inhibit hypoxia-inducible factor-1 (HIF-1) in cell-based reporter assays and differentially suppress the growth of certain tumor cell lines” (J Nat Prod, 2007).
Calls of active or inactive are those of the source. No cut-off for these calls is given here.

Key:
[1] = system: T47D; assay: Inhibition of 1,10-phenanthroline-induced VEGF protein secretion in human T47D cells at 10 uM after 16 hrs by ELISA; format: functional, cell-based
Summary of the method: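 T47D cells stimulated with 1,10-phenanthroline, compound at 10 μM; secreted VEGF in conditioned media by ELISA, normalized to cell-lysate protein.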

[2] = DPPH radical scavenging activity relative to Trolox; format: functional; design: concentration or dose not given beside the values
Summary of the method: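 Compounds were made up as DMSO stocks and diluted in isopropanol to a final 10 μM. Each was mixed with DPPH in isopropanol at 10 μM or 30 μM DPPH, and absorbance was read at 515 nm. Scavenging was calculated as [1 − OD515(compound)/OD515(control)] × 100, then expressed as a percentage of Trolox activity. One experiment was run in triplicate.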

[3] = system: MOLT-4; assay: Growth inhibition of human MOLT4 cells; format: functional
[4] = system: SR; assay: Growth inhibition of human SR cells; format: functional
[5] = system: A549; assay: Growth inhibition of human A549 cells; format: functional
[6] = system: EKVX; assay: Growth inhibition of human EKVX cells; format: functional
[7] = system: HOP-92; assay: Growth inhibition of human HOP92 cells; format: functional
[8] = system: NCI-H322M; assay: Growth inhibition of human NCI-H322M cells; format: functional
[9] = system: NCI-H460; assay: Growth inhibition of human NCI-H460 cells; format: functional
[10] = system: COLO 205; assay: Growth inhibition of human COLO205 cells; format: functional
[11] = system: HCT-15; assay: Growth inhibition of human HCT15 cells; format: functional
[12] = system: SW-620; assay: Growth inhibition of human SW620 cells; format: functional
[13] = system: SF-268; assay: Growth inhibition of human SF268 cells; format: functional
[14] = system: SF-539; assay: Growth inhibition of human SF539 cells; format: functional
[15] = system: SNB-19; assay: Growth inhibition of human SNB19 cells; format: functional
[16] = system: SNB-75; assay: Growth inhibition of human SNB75 cells; format: functional
[17] = system: LOX IMVI; assay: Growth inhibition of human LOXIMVI cells; format: functional
[18] = system: SK-MEL-2; assay: Growth inhibition of human SK-MEL2 cells; format: functional
[19] = system: SK-MEL-5; assay: Growth inhibition of human SK-MEL5 cells; format: functional
[20] = system: UACC-257; assay: Growth inhibition of human UACC257 cells; format: functional
[21] = system: UACC-62; assay: Growth inhibition of human UACC62 cells; format: functional
[22] = system: SK-OV-3; assay: Growth inhibition of human SK-OV3 cells; format: functional
[23] = system: IGROV-1; assay: Growth inhibition of human IGROV1 cells; format: functional
[24] = system: 786-0; assay: Growth inhibition of human 786-0 cells; format: functional
[25] = system: A498; assay: Growth inhibition of human A498 cells; format: functional
[26] = system: ACHN; assay: Growth inhibition of human ACHN cells; format: functional
[27] = system: CAKI-1; assay: Growth inhibition of human CAKI1 cells; format: functional
[28] = system: SN12C; assay: Growth inhibition of human SN12C cells; format: functional
[29] = system: UO-31; assay: Growth inhibition of human UO31 cells; format: functional
[30] = system: PC-3; assay: Growth inhibition of human PC3 cells; format: functional
[31] = system: MCF7; assay: Growth inhibition of human MCF7 cells; format: functional
[32] = system: NCI/ADR-RES; assay: Growth inhibition of human NCI/ADR-RES cells; format: functional
[33] = system: Hs-578T; assay: Growth inhibition of human HS578T cells; format: functional
[34] = system: MDA-MB-435; assay: Growth inhibition of human MDA-MB-435 cells; format: functional
[35] = system: BT-549; assay: Growth inhibition of human BT549 cells; format: functional
[36] = system: T47D; assay: Growth inhibition of human T47D cells; format: functional
[37] = system: HL-60; assay: Growth inhibition of human HL60 cells; format: functional
[38] = target: Hypoxia inducible factors; HIF-1-alpha, HIF-2-alpha (Homo sapiens, UniProt Q16665+Q99814); assay: Inhibition of HIF1 activation in human T47D cells by TK-luciferase assay; format: cell-based
Summary of the method: (§1)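 HIF-1 reporter (pHRE-TK-Luc) assays in transfected PC-3 or T47D cells; HIF-1 induced by hypoxia or by the hypoxia mimetic 1,10-phenanthroline (10 μM); compounds at half-log concentrations; luciferase activity measured; IC50 from experiments in triplicate.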

[39] = Inhibition of 1,10-phenanthroline-induced HIF1 activation in PC3 cells by TK-luciferase assay; format: cell-based; conditions: Homo sapiens, PC-3; summary of the method: as §1
[40] = read-out: Log LC50 (the source's name) (converted)

For `COc1cc(O)cc2cc3oc(C)cc(=O)c3c(O)c12`, the Activity [1] was “inactive”, the Activity [2] was 40% and the GI50 [3] was 17.8 µM. It also gave a CC50 [3, 40] of over 100 µM, a TGI ([3]; read-out: Log TGI (converted)) of 51.3 µM and a GI50 [4] of 15.1 µM. It also gave a CC50 [4, 40] of over 100 µM, a TGI ([4]; read-out: Log TGI (converted)) of 41.7 µM and a GI50 [5] of 29.5 µM. The CC50 [5, 40] was over 100 µM, the TGI ([5]; read-out: Log TGI (converted)) was over 100 µM and the GI50 [6] was 37.2 µM. It also gave a CC50 [6, 40] of over 100 µM, a TGI ([6]; read-out: Log TGI (converted)) of over 100 µM and a GI50 [7] of 30.9 µM. For the same molecule, the CC50 [7, 40] was over 100 µM, the TGI ([7]; read-out: Log TGI (converted)) was over 100 µM and the GI50 [8] was 26.9 µM. For the same molecule, the CC50 [8, 40] was over 100 µM, the TGI ([8]; read-out: Log TGI (converted)) was 95.5 µM and the GI50 [9] was 19.1 µM. It also gave a CC50 [9, 40] of over 100 µM, a TGI ([9]; read-out: Log TGI (converted)) of 50.1 µM and a GI50 [10] of 20.4 µM. For the same molecule, the CC50 [10, 40] was over 100 µM, the TGI ([10]; read-out: Log TGI (converted)) was 55 µM and the GI50 [11] was 23.4 µM. It also gave a CC50 [11, 40] of over 100 µM, a TGI ([11]; read-out: Log TGI (converted)) of 70.8 µM and a GI50 [12] of 0.295 µM. It also gave a CC50 [12, 40] of over 100 µM, a TGI ([12]; read-out: Log TGI (converted)) of 17 µM and a GI50 [13] of 30.2 µM. It also gave an LC50 [13] of over 100 µM, a TGI ([13]; read-out: Log TGI (converted)) of over 100 µM and a GI50 [14] of 27.5 µM. The LC50 [14] was over 100 µM, the TGI ([14]; read-out: Log TGI (converted)) was 87.1 µM and the GI50 [15] was 32.4 µM. The LC50 [15] was over 100 µM, the TGI ([15]; read-out: Log TGI (converted)) was over 100 µM and the GI50 [16] was 46.8 µM. It also gave an LC50 [16] of over 100 µM, a TGI ([16]; read-out: Log TGI (converted)) of over 100 µM and a GI50 [17] of 18.2 µM. It also gave an LC50 [17] of over 100 µM, a TGI ([17]; read-out: Log TGI (converted)) of 52.5 µM and a GI50 [18] of 4.9 µM. The LC50 [18] was over 100 µM, the TGI ([18]; read-out: Log TGI (converted)) was 35.5 µM and the GI50 [19] was 0.457 µM. For the same molecule, the LC50 [19] was 34.7 µM, the TGI ([19]; read-out: Log TGI (converted)) was 12 µM and the GI50 [20] was 45.7 µM. The LC50 [20] was over 100 µM, the TGI ([20]; read-out: Log TGI (converted)) was over 100 µM and the GI50 [21] was 29.5 µM. The LC50 (lethal concentration, 50% cell kill) [21] was over 100 µM, the TGI ([21]; read-out: Log TGI (converted)) was over 100 µM and the GI50 [22] was 31.6 µM. For the same molecule, the LC50 [22] was over 100 µM, the TGI ([22]; read-out: Log TGI (converted)) was over 100 µM and the GI50 [23] was 0.437 µM. For the same molecule, the CC50 [23, 40] was over 100 µM, the TGI ([23]; read-out: Log TGI (converted)) was 23.4 µM and the GI50 [24] was 20 µM. It also gave an LC50 [24] of over 100 µM, a TGI ([24]; read-out: Log TGI (converted)) of 50.1 µM and a GI50 [25] of 0.617 µM. It also gave an LC50 [25] of over 100 µM, a TGI ([25]; read-out: Log TGI (converted)) of 11.7 µM and a GI50 [26] of 17 µM. For the same molecule, the CC50 [26, 40] was over 100 µM, the TGI ([26]; read-out: Log TGI (converted)) was over 100 µM and the GI50 [27] was 42.7 µM. For the same molecule, the LC50 [27] was over 100 µM, the TGI ([27]; read-out: Log TGI (converted)) was over 100 µM and the GI50 [28] was 32.4 µM. It also gave an LC50 [28] of over 100 µM, a TGI ([28]; read-out: Log TGI (converted)) of over 100 µM and a GI50 [29] of 5.13 µM. The LC50 [29] was over 100 µM, the TGI ([29]; read-out: Log TGI (converted)) was 37.2 µM and the GI50 [30] was 32.4 µM. It also gave an LC50 [30] of over 100 µM, a TGI ([30]; read-out: Log TGI (converted)) of over 100 µM and a GI50 [31] of 31.6 µM. The LC50 [31] was over 100 µM, the TGI ([31]; read-out: Log TGI (converted)) was over 100 µM and the GI50 [32] was 22.4 µM. The LC50 (concentration killing 50% of cells) [32] was over 100 µM, the TGI ([32]; read-out: Log TGI (converted)) was over 100 µM and the GI50 [33] was 0.589 µM. The LC50 [33] was over 100 µM, the GI50 [34] was 27.5 µM and the LC50 [34] was over 100 µM. For the same molecule, the TGI ([34]; read-out: Log TGI (converted)) was over 100 µM, the GI50 [35] was 20.4 µM and the LC50 [35] was over 100 µM. For the same molecule, the TGI ([35]; read-out: Log TGI (converted)) was over 100 µM, the GI50 [36] was 17.8 µM and the LC50 [36] was over 100 µM. For the same molecule, the TGI ([36]; read-out: Log TGI (converted)) was over 100 µM, the GI50 [37] was 20.9 µM and the LC50 [37] was 83.2 µM. It also gave a TGI ([37]; read-out: Log TGI (converted)) of 41.7 µM, an IC50 [38] of 3.4 µM and an IC50 [39] of 2.5 µM.
